pEC50: −log10 of the molar value.
Experiments:
[1] = system: Human immunodeficiency virus 1; test: Antiviral activity against HIV-1 harboring NNTRI-resistant reverse transcriptase Y181C mutant infected in human MT4 cells assessed as inhibition of virus-induced cytopathic effect by MTT method; assay type: functional, organism-based; conditions: Human immunodeficiency virus 1, MT4
Outline: (§1)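 MT-4 lymphoid cells infected with HIV-1 carrying RT K103N, Y181C or Y188L, with a range of drug concentrations present. Viable cells counted by MTT colorimetric assay at day 5 post-infection. […] Highest concentration tested was limited by precipitation in culture medium. Means of at least two experiments.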

[2] = system: Human immunodeficiency virus 1; test: Antiviral activity against HIV-1 harboring NNTRI-resistant reverse transcriptase K103N mutant infected in human MT4 cells assessed as inhibition of virus-induced cytopathic effect by MTT method; assay type: functional, organism-based; conditions: Human immunodeficiency virus 1, MT4
[3] = system: Human immunodeficiency virus 1; test: Antiviral activity against HIV-1 harboring NNTRI-resistant reverse transcriptase Y188L mutant infected in human MT4 cells assessed as inhibition of virus-induced cytopathic effect by MTT method; assay type: functional, organism-based; conditions: Human immunodeficiency virus 1, MT4; outline: as §1
[4] = system: Human immunodeficiency virus 1; test: Fold resistance, ratio of EC50 for HIV-1 harboring NNTRI-resistant reverse transcriptase Y188L mutant infected in human MT4 cells to EC50 for wild type HIV-1 NL4-3 infected in human MT4 cells; assay type: functional
Outline: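 HIV-1 NL4-3 (wt) or Y188L mutant infection of MT-4 cells across a range of drug concentrations. Viable cells were counted by MTT at day 5 post-infection. […] Fold resistance is mutant EC50 over wt EC50. Means of at least two experiments.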

[5] = Cytotoxicity against human MT4 cells assessed as induction of cell death by MTT method; assay type: cell-based
Outline: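 Mock-infected MT-4 cells exposed to a range of drug concentrations. Viability read by MTT colorimetry at day 5. […] Top concentration was limited where compound precipitated in the culture medium. Means of at least two experiments.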

[6] = system: Human immunodeficiency virus 1; test: Fold resistance, ratio of ID50 for HIV-1 recombinant NNTRI-resistant reverse transcriptase K103N mutant to ID50 for wild type HIV-1 recombinant reverse transcriptase
Outline: (§2)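 Recombinant wt or mutant HIV-1 RT, purified to >95%, at 2-4 nM. RNA-dependent DNA polymerase activity with 0.5 µg poly(rA)/oligo(dT)10:1 (0.3 µM 3'-OH ends), 10 µM [3H]-dTTP and 8% final DMSO. Incorporation was sampled at 2-min intervals. ID50 came from fitting to a fully non-competitive model. Ratio is ID50 mutant/ID50 wt. Means of at least three experiments.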

[7] = system: Human immunodeficiency virus 1; test: Fold resistance, ratio of EC50 for HIV-1 harboring NNTRI-resistant reverse transcriptase K103N mutant infected in human MT4 cells to EC50 for wild type HIV-1 NL4-3 infected in human MT4 cells; assay type: functional
[8] = system: Human immunodeficiency virus 1; test: Antiviral activity against wild type HIV-1 NL4-3 infected in human MT4 cells assessed as inhibition of virus-induced cytopathic effect by MTT method; assay type: functional, organism-based; conditions: Human immunodeficiency virus 1, NL4-3, MT4
Outline: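 MT-4 lymphoid cells infected with wild-type HIV-1 NL4-3 while exposed to a range of drug concentrations. Viable cells counted by tetrazolium (MTT) colorimetry at day 5 post-infection. Means of at least two experiments.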

[9] = system: Human immunodeficiency virus 1; test: Fold resistance, ratio of ID50 for HIV-1 recombinant NNTRI-resistant reverse transcriptase L100I mutant to ID50 for wild type HIV-1 recombinant reverse transcriptase; outline: as §2
[10] = system: Human immunodeficiency virus 1; test: Fold resistance, ratio of EC50 for HIV-1 harboring NNTRI-resistant reverse transcriptase Y181C mutant infected in human MT4 cells to EC50 for wild type HIV-1 NL4-3 infected in human MT4 cells; assay type: functional
Outline: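 MT-4 cells infected with HIV-1 mutant (K103N or Y181C) or wild-type NL4-3, with drug present. […] Fold resistance is the mutant EC50 divided by the wild-type NL4-3 EC50. EC50 values are means of at least two experiments.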

[11] = Selectivity index, ratio of CC50 for human MT4 cells to EC50 for wild type HIV-1 NL4-3 infected in human MT4 cells; assay type: toxicity, cell-based; conditions: read-out: Ratio CC50/EC50
Outline: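 Ratio of CC50 to EC50, both from MTT readings in MT-4 cells at day 5. CC50 was taken in mock-infected cells and EC50 in cells infected with wild-type NL4-3. Values are means of at least two experiments.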

[12] = molecular target: Human immunodeficiency virus type 1 reverse transcriptase (Human immunodeficiency virus 1) (UniProt Q72547)
[13] = system: Human immunodeficiency virus type 1 reverse transcriptase (Human immunodeficiency virus 1), Q72547 [L100I]
[14] = system: Human immunodeficiency virus type 1 reverse transcriptase (Human immunodeficiency virus 1), Q72547 [K103N]
[15] = system: Human immunodeficiency virus 1; test: Fold resistance, ratio of ID50 for HIV-1 recombinant NNTRI-resistant reverse transcriptase Y181I mutant to ID50 for wild type HIV-1 recombinant reverse transcriptase
Outline: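 RNA-dependent DNA polymerase activity with 0.5 µg poly(rA)/oligo(dT)10:1 (0.3 µM 3'-OH ends), 10 µM [3H]-dTTP and 8% final DMSO. Incorporation was sampled at 2-min intervals. ID50 came from fitting to a fully non-competitive model. Means of at least three experiments.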

SMILES	pEC50 [1]	pEC50 [2]	pEC50 [3]	Ratio EC50 [4]	CC50 [5]	Ratio [6]	Ratio EC50 [7]	pEC50 [8]	Ratio [9]	Ratio EC50 [10]	selectivity ratio [11]	ID50 [12]	ID50 [13]	ID50 [14]	Ratio [15]
CC[C@H](C)Sc1nc([C@H](C)c2c(F)cccc2Cl)cc(=O)[nH]1 (racemic)	5.91	5.91	5.13	673	> 39000 nM	229	111	7.96	24	113	> 3540	–	–	–	–
CC[C@H](C)Sc1nc([C@@H](C)c2c(F)cccc2Cl)c(C)c(=O)[nH]1	< 4.33	< 4.33	< 4.33	–	> 47000 nM	–	–	5.44	0.2	–	–	–	–	–	–
CC[C@H](C)Sc1nc([C@@H](C)c2c(F)cccc2Cl)cc(=O)[nH]1	< 4.13	5.12	< 4.13	–	> 73000 nM	–	53	6.84	4	–	> 507	–	–	–	–
Cc1c(O)nc(SC(C)C)nc1C(C)c1c(F)cccc1F (racemic)	6.92	6.57	< 5.52	–	–	–	270	9.00	–	120	–	3 nM	280 nM	580 nM	–
CCCCSc1nc(C(C)c2c(F)cccc2F)c(CC)c(=O)[nH]1 (racemic)	< 5.52	< 5.52	< 5.52	–	> 3000 nM	130	–	7.24	93	–	> 53	3 nM	280 nM	390 nM	1000
CCCSc1nc(Cc2c(F)cccc2Cl)c(C)c(=O)[nH]1	5.64	5.04	< 4.12	–	> 76000 nM	–	107	7.07	–	27	> 884	–	–	–	–
CCC(C)Sc1nc(Cc2c(F)cccc2Cl)cc(=O)[nH]1 (stereo not drawn)	5.08	4.60	< 4.12	–	> 76000 nM	–	157	6.80	–	52	> 475	–	–	–	–
CCC(C)Sc1nc(O)c(C)c(C(C)c2c(F)cccc2F)n1 (racemic)	7.15	6.96	< 5.52	–	> 3000 nM	–	122	9.05	–	79	> 3330	31 nM	670 nM	1700 nM	–
CCCCSc1nc(C(C)c2c(F)cccc2Cl)cc(=O)[nH]1 (racemic)	5.41	5.96	5.25	–	> 73000 nM	220	–	9.52	60	–	–	10 nM	600 nM	2200 nM	–
CCC(c1nc(SC(C)C)[nH]c(=O)c1C)c1c(F)cccc1F (racemic)	6.12	6.28	6.57	67	> 30000 nM	–	132	8.40	–	187	> 7500	4 nM	210 nM	310 nM	–
CC[C@H](C)Sc1nc([C@H](C)c2c(F)cccc2Cl)c(C)c(=O)[nH]1 (racemic)	4.19	< 4.15	< 4.15	–	> 70400 nM	–	–	4.36	0.1	–	–	–	–	–	–
CCCSc1nc(C(C)c2c(F)cccc2Cl)cc(=O)[nH]1 (racemic)	5.64	6.05	5.10	2633	> 75000 nM	–	297	8.52	–	767	> 25000	8 nM	500 nM	1300 nM	–
CCCCSc1nc(Cc2c(F)cccc2Cl)cc(=O)[nH]1	4.78	4.53	< 4.12	–	> 76000 nM	–	101	6.54	–	58	> 262	–	–	–	–
CCC(C)Sc1nc(C(CC)c2c(F)cccc2F)c(C)c(=O)[nH]1 (racemic)	6.52	6.70	6.05	1125	> 3000 nM	–	250	9.10	–	375	> 3750	6 nM	48 nM	140 nM	–
CCC(c1nc(SC2CCCC2)[nH]c(=O)c1C)c1c(F)cccc1F (racemic)	5.96	6.00	5.80	145	30000 nM	–	91	7.96	–	100	2730	5 nM	110 nM	380 nM	–
CC[C@@H](C)Sc1nc([C@@H](C)c2c(F)cccc2Cl)c(C)c(=O)[nH]1	6.05	6.82	5.48	–	> 70400 nM	69	–	8.85	37	–	–	–	–	–	–
Cc1c(Cc2c(F)cccc2Cl)nc(SC(C)C)[nH]c1=O	5.08	4.97	< 4.12	–	> 76000 nM	–	88	6.92	–	70	> 633	–	–	–	–
CC(C)Sc1nc(C(C)c2c(F)cccc2Cl)cc(=O)[nH]1 (racemic)	5.12	5.96	4.51	15350	> 75000 nM	–	550	8.70	–	3750	> 37500	8 nM	340 nM	1300 nM	–
CC[C@@H](C)Sc1nc([C@H](C)c2c(F)cccc2Cl)c(C)c(=O)[nH]1	7.06	7.82	6.41	–	> 70400 nM	101	–	10.22	41	–	–	–	–	–	–
CC(c1cc(=O)[nH]c(SC2CCCC2)n1)c1c(F)cccc1Cl (racemic)	5.52	6.05	< 4.15	–	> 71000 nM	–	3000	9.52	–	10000	> 237000	15 nM	1100 nM	1800 nM	–
CC[C@@H](C)Sc1nc([C@@H](C)c2c(F)cccc2Cl)cc(=O)[nH]1	4.88	5.25	< 4.29	–	> 52000 nM	365	118	7.33	4	281	> 1110	–	–	–	–
CCCSc1nc(Cc2c(F)cccc2Cl)cc(=O)[nH]1	5.09	4.73	< 4.10	–	> 80000 nM	–	72	6.59	–	31	> 308	–	–	–	–
